According to ChEMBL document CHEMBL4732048, “Amphiphilic desmuramyl peptides for the rational design of new vaccine adjuvants: Synthesis, in vitro modulation of inflammatory response and molecular docking studies” (2021):
Activity calls are given as the source filed them. No cut-off for these calls is given here.

Assays:
[1] = system: THP-1; assay: Immunostimulatory activity in human THP-1 cells assessed as increase in LPS-induced ICAM-1 expression at 20 uM preincubated for 1 hr followed by LPS stimulation for 20 hrs by flow cytometry analysis; assay type: functional, cell-based; conditions: time 21.0 hrs
How it was run: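 Undifferentiated THP-1 monocytes (0.5×10^6/well, pre-cultured 24 h) pretreated 1 h with peptide (range 0.1–32 µM), then LPS 0.1 µg/mL added for 20 h. Cells pelleted, PBS-washed, resuspended in PBS with 0.1% BSA; ICAM-1 measured by flow cytometry.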

[2] = system: THP-1; assay: Immunostimulatory activity in human THP-1 cells assessed as increase in ICAM-1 expression level at 20 uM incubated for 21 hrs by flow cytometry analysis; assay type: functional, cell-based
How it was run: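 THP-1 monocytes in RPMI-1640 with 10% heat-inactivated FBS and 1% antibiotic/antimycotic, 5% CO2, 37 °C. 0.5×10^6 cells/well pre-cultured 24 h, then exposed to 20 µM peptide for 21 h. Cells centrifuged, PBS-washed, resuspended in PBS/0.1% BSA, stained with PE anti-CD54 antibody; flow cytometry read-out of ICAM-1.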

[3] = system: THP-1; assay: Immunostimulatory activity in human THP-1 macrophage assessed as increase in TNF-alpha production at 30 uM incubated for 24 hrs by ELISA; assay type: functional, cell-based
How it was run: (§1)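 THP-1 monocytes (0.5×10^6) differentiated 48 h with PMA 20 ng/mL, PBS-washed, held 3 h in serum-free medium, then stimulated 24 h with peptide at 1, 15 or 30 µM. TNF-α in culture supernatants (stored −80 °C) measured by ELISA at 450 nm with 540 nm correction against a 2nd-order polynomial standard curve; mean of two experiments ± SEM; one-way ANOVA.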

[4] = system: THP-1; assay: Immunostimulatory activity in human THP-1 macrophage assessed as increase in TNF-alpha production at 15 uM incubated for 24 hrs by ELISA; assay type: functional; how it was run: as §1
[5] = system: THP-1; assay: Immunostimulatory activity in human THP-1 macrophage assessed as increase in LPS-induced ICAM-1 expression by measuring mean fluorescence intensity at 20 uM preincubated for 1 hr followed by LPS stimulation for 20 hrs by flow cytometry analysis (reference value: 602.95); assay type: functional; conditions: time 21 hrs

In the case of `CCCCCCNC(=O)CC[C@@H](NC(=O)[C@H](C)NC(=O)COc1cccc(N(CCO)C(=O)CCC)c1)C(N)=O`, the Activity [1] is reported as “Active”, the Activity [2] is reported as “inactive” and the Activity [3] is reported as “inactive”. The Activity [4] was 2806 pg/mL.

In the case of `CCCCCCNC(=O)CC[C@@H](NC(=O)[C@H](C)NC(=O)COc1cccc(N(CCO)C(C)=O)c1)C(N)=O`, the Activity [1] is reported as “Active”, the Activity [2] is reported as “inactive” and the Activity [3] is reported as “inactive”. It also gave an Activity [4] of 3342 pg/mL.

With `CCCCCCNC(=O)CC[C@@H](NC(=O)[C@H](C)NC(=O)COc1cccc(N(CCCO)C(=O)CCC)c1)C(N)=O` the Activity [1] was “Active”, the Flu intensity [5] was 905.38 and the Activity [2] was “inactive”. For the same compound, the Activity [3] was “inactive” and the Activity [4] was 3105 pg/mL.

With `CCCCCCNC(=O)CC[C@@H](NC(=O)[C@H](C)NC(=O)COc1cccc(N(CCO)CCO)c1)C(N)=O` the Activity [1] was “Active”, the Activity [2] was “inactive” and the Activity [3] was “inactive”. It also gave an Activity [4] of 3111 pg/mL.

For `CCCCCCNC(=O)CC[C@@H](NC(=O)[C@H](C)NC(=O)COc1cccc(NCCO)c1)C(N)=O`, the Activity [1] was “Active”, the Activity [2] was “inactive” and the Activity [3] was “inactive”. The Activity [4] was 3226 pg/mL.

For `CCCCCCNC(=O)CC[C@@H](NC(=O)[C@H](C)NC(=O)COc1cccc(N(CCCO)CCCO)c1)C(N)=O`, the Activity [1] was “Active”, the Activity [2] was “inactive” and the Activity [3] was “inactive”. It also gave an Activity [4] of 3306 pg/mL.

`CCCCCCNC(=O)CC[C@@H](NC(=O)[C@H](C)NC(=O)COc1cccc(N(CCCO)C(C)=O)c1)C(N)=O` was tested, and the Activity [1] was “Active”, the Activity [2] was “inactive” and the Activity [3] was “inactive”. It also gave an Activity [4] of 2902 pg/mL.

`CCCCOC(=O)[C@@H](CCC(N)=O)NC(=O)[C@H](C)NC(=O)[C@@H](C)O[C@H]1[C@H](O)[C@@H](CO)O[C@H](O)[C@@H]1NC(C)=O` was tested, and the Flu intensity [5] was 1436.05, the Activity [2] was “inactive” and the Activity [4] was 2694 pg/mL.

For `CCCCCCNC(=O)CC[C@@H](NC(=O)[C@H](C)NC(=O)COc1cccc(NCCCO)c1)C(N)=O`, the Activity [1] was “Active”, the Activity [2] was “inactive” and the Activity [3] was “inactive”. For the same compound, the Activity [4] was 3622 pg/mL.
